Results from ChEMBL document CHEMBL1140076, “Discovery and labeling of high-affinity 3,4-diarylpyrazolines as candidate radioligands for in vivo imaging of cannabinoid subtype-1 (CB1) receptors” (J Med Chem, 2008).
pIC50, pKi: −log10 of the molar value.

What was measured:
Cannabinoid receptor 2 = Cannabinoid receptor 2 (Homo sapiens, UniProt P34972); test: Binding affinity to human CB2 receptor by [35S]GTPgammaS binding assay; assay type: functional
Summary of the method: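 Recombinant human CB2 membranes (7 µg/well) in buffer with 100 mM NaCl, 5 mM MgCl2, 1 mM EDTA, 50 mM HEPES, 10 µM GDP, 100 µM DTT, 0.01% BSA. Incubation 45 min at 30 °C, then filtration and scintillation counting. Nonspecific binding with 20 µM GTPγS. IC50 converted to Ki by Cheng-Prusoff; triplicates.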

Cannabinoid receptor 1 = Cannabinoid receptor 1 (Homo sapiens, UniProt P21554); test: Binding affinity to human CB1 receptor by [35S]GTPgammaS binding assay; assay type: functional
Cannabinoid receptor 1, sequence (P21554 whole entry): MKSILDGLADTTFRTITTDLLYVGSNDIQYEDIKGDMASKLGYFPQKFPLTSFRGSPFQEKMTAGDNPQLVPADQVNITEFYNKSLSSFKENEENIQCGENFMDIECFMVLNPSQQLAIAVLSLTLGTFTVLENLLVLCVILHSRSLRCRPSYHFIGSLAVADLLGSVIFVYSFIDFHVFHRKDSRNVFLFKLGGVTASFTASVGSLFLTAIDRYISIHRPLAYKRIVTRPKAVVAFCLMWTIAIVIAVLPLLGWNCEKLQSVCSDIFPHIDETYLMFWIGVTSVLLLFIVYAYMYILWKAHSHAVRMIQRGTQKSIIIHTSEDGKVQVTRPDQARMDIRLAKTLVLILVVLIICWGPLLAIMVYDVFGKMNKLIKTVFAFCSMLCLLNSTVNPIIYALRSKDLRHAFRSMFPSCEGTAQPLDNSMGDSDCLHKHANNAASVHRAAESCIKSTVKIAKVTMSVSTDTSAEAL

Histamine H2 receptor = Histamine H2 receptor (Homo sapiens, UniProt P25021); test: Displacement of [3H]tiotidine from human cloned histamine H2 receptor
Histamine H2 receptor, sequence (P25021 whole entry): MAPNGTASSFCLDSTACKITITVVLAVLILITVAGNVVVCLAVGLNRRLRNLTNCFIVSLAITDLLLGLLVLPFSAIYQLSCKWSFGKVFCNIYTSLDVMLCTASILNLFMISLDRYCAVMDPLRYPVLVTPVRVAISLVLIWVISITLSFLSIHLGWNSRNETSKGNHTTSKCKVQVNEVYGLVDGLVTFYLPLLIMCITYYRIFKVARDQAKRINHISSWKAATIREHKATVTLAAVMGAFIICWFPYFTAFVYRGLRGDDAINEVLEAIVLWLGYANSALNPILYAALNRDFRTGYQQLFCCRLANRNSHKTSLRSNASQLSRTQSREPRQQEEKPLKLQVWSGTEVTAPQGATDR

Histamine H3 receptor = Histamine H3 receptor (Homo sapiens, UniProt Q9Y5N1); test: Displacement of [3H]alpha methyl histamine from human cloned histamine H3 receptor
Histamine H3 receptor, sequence (Q9Y5N1 whole entry): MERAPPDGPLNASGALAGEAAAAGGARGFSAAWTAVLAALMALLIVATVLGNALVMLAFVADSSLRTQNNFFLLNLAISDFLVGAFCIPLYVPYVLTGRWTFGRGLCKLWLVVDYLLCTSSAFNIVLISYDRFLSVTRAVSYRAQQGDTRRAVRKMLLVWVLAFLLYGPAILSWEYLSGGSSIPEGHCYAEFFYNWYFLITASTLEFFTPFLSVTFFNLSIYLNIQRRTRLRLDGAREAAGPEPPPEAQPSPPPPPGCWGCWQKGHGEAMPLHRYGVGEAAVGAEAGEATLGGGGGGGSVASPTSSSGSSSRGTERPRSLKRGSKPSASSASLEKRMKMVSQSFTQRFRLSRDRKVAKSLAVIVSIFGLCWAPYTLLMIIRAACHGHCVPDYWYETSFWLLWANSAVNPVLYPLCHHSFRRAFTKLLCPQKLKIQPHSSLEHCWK

[1] = target: 5-hydroxytryptamine receptor 2A (Homo sapiens, UniProt P28223); test: Displacement of [3H]ketanserin from human cloned 5HT2A receptor
5-hydroxytryptamine receptor 2A, sequence (P28223 whole entry): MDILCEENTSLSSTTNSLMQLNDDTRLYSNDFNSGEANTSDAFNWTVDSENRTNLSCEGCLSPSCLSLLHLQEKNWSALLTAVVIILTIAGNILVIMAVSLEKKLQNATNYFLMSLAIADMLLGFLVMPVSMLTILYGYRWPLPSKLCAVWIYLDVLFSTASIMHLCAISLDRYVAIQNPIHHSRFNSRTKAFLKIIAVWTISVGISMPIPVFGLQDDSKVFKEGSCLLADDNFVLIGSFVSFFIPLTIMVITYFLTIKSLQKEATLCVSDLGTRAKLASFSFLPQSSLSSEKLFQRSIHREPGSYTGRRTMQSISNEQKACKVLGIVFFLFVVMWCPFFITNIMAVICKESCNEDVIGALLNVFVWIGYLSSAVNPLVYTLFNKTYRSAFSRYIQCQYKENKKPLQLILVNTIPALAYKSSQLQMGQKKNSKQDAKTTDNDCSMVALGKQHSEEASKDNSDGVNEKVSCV

Pons [2] = test: Biodistribution in cynomolgus monkey brain pons assessed as standardized uptake value at 78 GBq/umol, iv after 24 mins; assay type: ADME, organism-based, Macaca fascicularis; settings: in vivo, 0.4 h
Summary of the method: (§1)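 Anesthetized cynomolgus monkeys (3.4, 4.8 kg; ketamine/xylazine i.m., head in stereotactic frame). [11C] radioligand given as i.v. bolus over about 5 s: 56–100 MBq, 0.33–0.81 µg carrier. Brain scanned on ECAT EXACT HR for 93 min. Regions defined on a monkey brain atlas. Decay-corrected activity expressed as %SUV (% injected activity per g tissue × body weight).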

[3] = Biodistribution in cynomolgus monkey brain striatum assessed as standardized uptake value at 78 GBq/umol, iv after 30 mins; assay type: ADME, organism-based, Macaca fascicularis; settings: in vivo, 0.5 h; summary of the method: as §1
Pons [4] = test: Biodistribution in cynomolgus monkey brain pons assessed as standardized uptake value at 78 GBq/umol, iv after 90 mins; assay type: ADME, organism-based, Macaca fascicularis; settings: in vivo, 1.5 h; summary of the method: as §1
[5] = Biodistribution in cynomolgus monkey brain striatum assessed as standardized uptake value at 78 GBq/umol, iv after 90 mins; assay type: ADME, organism-based, Macaca fascicularis; settings: in vivo, 1.5 h; summary of the method: as §1
Brain [6] = test: Biodistribution in 1 mg/kg, iv N-(4-fluorobenzyl)-4-(3-(piperidin-1-yl)-1H-indol-1-ylsulfonyl)benzamide pretreated cynomolgus monkey brain assessed as standardized uptake value at […], iv after 15 mins; assay type: ADME, organism-based, Macaca fascicularis; design: dose 1 mg/kg, route intravenous; settings: in vivo, 0.25 h
Brain [7] = test: Biodistribution in 1 mg/kg, iv N-(4-fluorobenzyl)-4-(3-(piperidin-1-yl)-1H-indol-1-ylsulfonyl)benzamide pretreated cynomolgus monkey brain assessed as standardized uptake value at […], iv after 90 mins; assay type: ADME, organism-based, Macaca fascicularis; design: dose 1 mg/kg, route intravenous; settings: in vivo, 1.5 h
[8] = Biodistribution in cynomolgus monkey brain striatum assessed as standardized uptake value at 65 GBq/umol, iv after 48 mins; assay type: ADME, organism-based, Macaca fascicularis; settings: in vivo, 0.8 h; summary of the method: as §1
[9] = Biodistribution in cynomolgus monkey plasma assessed as unchanged drug level at 65 GBq/umol, iv after 45 mins; assay type: ADME, organism-based, Macaca fascicularis; settings: read-out: Activity
Summary of the method: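 Venous blood (1 mL) taken 5, 15, 30 and 45 min after i.v. radioligand in anesthetized monkey. Plasma (0.5 mL) mixed with MeCN containing carrier standard and centrifuged at 2000 × g for 1 min. Supernatant counted, then analyzed by reverse-phase radio-HPLC with a MeCN/0.01 M H3PO4 gradient. Parent expressed as % of plasma radioactivity.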

Pons [10] = test: Biodistribution in cynomolgus monkey brain pons assessed as standardized uptake value at 65 GBq/umol, iv after 24 mins; assay type: ADME, organism-based, Macaca fascicularis; settings: in vivo, 0.4 h; summary of the method: as §1
[11] = Biodistribution in cynomolgus monkey brain striatum assessed as standardized uptake value at 56 GBq/umol, iv after 1.5 mins; assay type: ADME, organism-based, Macaca fascicularis; settings: in vivo, 0.025 h; summary of the method: as §1
[12] = Biodistribution in cynomolgus monkey brain striatum assessed as standardized uptake value at 56 GBq/umol, iv after 90 mins; assay type: ADME, organism-based, Macaca fascicularis; settings: in vivo, 1.5 h; summary of the method: as §1

Cannabinoid receptor 2, sequence (P34972 whole entry): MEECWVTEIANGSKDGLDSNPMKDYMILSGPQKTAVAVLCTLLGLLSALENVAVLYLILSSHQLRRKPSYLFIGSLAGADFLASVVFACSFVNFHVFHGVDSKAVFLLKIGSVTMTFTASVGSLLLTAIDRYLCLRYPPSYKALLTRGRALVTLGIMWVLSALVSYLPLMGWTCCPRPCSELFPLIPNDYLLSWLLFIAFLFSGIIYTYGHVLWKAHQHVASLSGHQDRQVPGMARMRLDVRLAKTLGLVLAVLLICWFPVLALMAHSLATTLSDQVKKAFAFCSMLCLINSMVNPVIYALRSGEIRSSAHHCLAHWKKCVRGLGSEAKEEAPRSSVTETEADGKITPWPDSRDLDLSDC

Row | pIC50 (Cannabinoid receptor 2) | pKi (Cannabinoid receptor 2) | pIC50 (Cannabinoid receptor 1) | pKi (Cannabinoid receptor 1) | Structure (SMILES) | also measured
1 | < 4.48 | < 5.30 | 8.72 | 9.52 | N/C(=N\S(=O)(=O)c1ccc(I)cc1)N1C[C@H](c2ccccc2)C(c2ccc(Cl)cc2)=N1 | 
2 | < 4.48 | < 5.30 | 6.99 | 7.76 | N/C(=N\S(=O)(=O)c1ccc(I)cc1)N1C[C@@H](c2ccccc2)C(c2ccc(Cl)cc2)=N1 | 
3 | < 4.48 | < 5.30 | 8.55 | 9.30 | N#Cc1ccc(S(=O)(=O)/N=C(\N)N2C[C@H](c3ccccc3)C(c3ccc(Cl)cc3)=N2)cc1 | pKi (Histamine H2 receptor): < 5.00; pKi (Histamine H3 receptor): < 5.00; pKi [1]: < 5.11
4 | < 4.48 | < 5.30 | 7.00 | 7.77 | N#Cc1ccc(S(=O)(=O)/N=C(\N)N2C[C@@H](c3ccccc3)C(c3ccc(Cl)cc3)=N2)cc1 | 
5 |  |  |  |  | N#[11C]c1ccc(S(=O)(=O)/N=C(\N)N2CC(c3ccccc3)C(c3ccc(Cl)cc3)=N2)cc1 (racemic) | Drug uptake (Pons [2]): 150%; Drug uptake [3]: 220%; Drug uptake (Pons [4]): 124%; Drug uptake [5]: 180%; Drug uptake (Brain [6]): 175%; Drug uptake (Brain [7]): 85%
6 |  |  |  |  | N#[11C]c1ccc(S(=O)(=O)/N=C(\N)N2C[C@H](c3ccccc3)C(c3ccc(Cl)cc3)=N2)cc1 | Drug uptake [8]: 200%; remaining at 0.75 h [9]: 50%; Drug uptake (Pons [10]): 125%
7 |  |  |  |  | N#[11C]c1ccc(S(=O)(=O)/N=C(\N)N2C[C@@H](c3ccccc3)C(c3ccc(Cl)cc3)=N2)cc1 | Drug uptake [11]: 280%; Drug uptake [12]: 95%
